Data on 38 sequences can be found in the array DNA melting data of Ke et al. (doi:10.1101/2024.01.08.574731).

Data set [1] can be described thus: melting temperature; fluorescence melt of hairpins on a sequencing array, two-state fit, raised by 9.35 °C to match UV melts. The note with it: sodium 0.088 M. Put shortly:
(§1)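 Library hairpins on a sequenced MiSeq flow cell carried annealed Cy3 and quencher oligos, and their Cy3 fluorescence was imaged in 50 mM Na-HEPES pH 8.0 with 25 mM NaCl, in 2.5 °C steps up to 60 °C. Signals were normalised to Cy3 before quenching and to control constructs. Melting temperature and folding enthalpy were obtained from bootstrapped two-state fits, combined by inverse-variance weighting across four replicates, and the fitted temperatures were then raised by 9.35 °C to match UV melts.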

Data set [2] is described as follows: folding enthalpy; higher = less favourable; fluorescence melt of hairpins on a sequencing array, two-state fit. The note with it: sodium 0.088 M. The essentials: as §1

For GATCGGCCACCGATC ((((((...)))))), in data set [1], the Tm is 55.1 °C. Also, in data set [2], the folding enthalpy was -31.7 kcal/mol.

As to GATCGGCCAGCCGATC ((((((....)))))), in data set [1], the Tm stood at 65.9 °C. The folding enthalpy in data set [2] is -36.8 kcal/mol.

With GATCGGCCCGCCGATC ((((((....)))))), the Tm in data set [1] turned out to be 68.3 °C. Further, the folding enthalpy in data set [2] is -43.9 kcal/mol.

With GATCGGCCTACCGATC ((((((....)))))), in data set [1], the Tm came to 57.9 °C. In addition, in data set [2], the folding enthalpy was -36.5 kcal/mol.

Take GATCGGCGAAAGCCTATC (((.(((....))).))): the Tm in data set [1] turned out to be 39.9 °C. Moreover, in data set [2], the folding enthalpy is -19.2 kcal/mol.

In the case of GATCGGCGTTCCGATC ((((((....)))))), the Tm in data set [1] is 56.3 °C. The folding enthalpy in data set [2] was -39.3 kcal/mol.

As for GATCGGCTATCCGATC ((((((....)))))), in data set [1], the Tm was 55.8 °C. Also, the folding enthalpy in data set [2] is -38.4 kcal/mol.

On to GATCGGCTCTCCGATC ((((((....)))))), for which the Tm in data set [1] is 55.4 °C. For the same sequence, the folding enthalpy in data set [2] is -47.3 kcal/mol.

As for GATCGGCTTCCCGATC ((((((....)))))), the Tm in data set [1] worked out at 56.4 °C. Moreover, the folding enthalpy in data set [2] is -35.5 kcal/mol.

With GATCGGGACACCGATC ((((((....)))))), the Tm in data set [1] came out at 66 °C. Besides, the folding enthalpy in data set [2] was -38.4 kcal/mol.

On to GATCGGGAGCCGATC ((((((...)))))), for which the Tm in data set [1] came out at 53.7 °C. The folding enthalpy in data set [2] was -22 kcal/mol.

Regarding GATCGGGATTCCGATC ((((((....)))))), in data set [1], the Tm is 57.5 °C. The folding enthalpy in data set [2] is -39.7 kcal/mol.

Take GATCGGGCACCCGATC ((((((....)))))): the Tm in data set [1] is 64.6 °C. For the same sequence, the folding enthalpy in data set [2] is -39.9 kcal/mol.

Take GATCGGGCATCCGATC ((((((....)))))): in data set [1], the Tm came out at 63.3 °C. Also, in data set [2], the folding enthalpy was -41.9 kcal/mol.

For the sequence GATCGGGCCGCCGATC ((((((....)))))), the Tm in data set [1] is 59.1 °C. Also, in data set [2], the folding enthalpy was -37.2 kcal/mol.

As for GATCGGGCTTCCGATC ((((((....)))))), the Tm in data set [1] was found to be 59.4 °C. The folding enthalpy in data set [2] is -41.2 kcal/mol.

For the sequence GATCGGGGAAACCCAATC (((.(((....))).))), the Tm in data set [1] came to 32.8 °C. In addition, in data set [2], the folding enthalpy is -20.8 kcal/mol.

Take GATCGGGTACCGATC ((((((...)))))): the Tm in data set [1] was found to be 67.5 °C. In addition, in data set [2], the folding enthalpy was -44.7 kcal/mol.

In the case of GATCGGGTTCCCGATC ((((((....)))))), the Tm in data set [1] is 62.8 °C. For the same sequence, the folding enthalpy in data set [2] is -42.5 kcal/mol.

Regarding GATCGGGTTCCGATC ((((((...)))))), in data set [1], the Tm is 56.8 °C. The folding enthalpy in data set [2] is -39.1 kcal/mol.

Take GATCGGTACTCCGATC ((((((....)))))): in data set [1], the Tm came out at 59.3 °C. For the same sequence, the folding enthalpy in data set [2] was -38.3 kcal/mol.

In the case of GATCGGTCACCCGATC ((((((....)))))), the Tm in data set [1] came out at 56.4 °C. Also, in data set [2], the folding enthalpy is -31.4 kcal/mol.

On to GATCGGTCATCCGATC ((((((....)))))), for which the Tm in data set [1] was 59.4 °C. Besides, in data set [2], the folding enthalpy is -39.7 kcal/mol.

For the sequence GATCGGTCCCCGATC ((((((...)))))), the Tm in data set [1] was 57.4 °C. Besides, the folding enthalpy in data set [2] was -44.8 kcal/mol.

Turning to GATCGGTCGCCCGATC ((((((....)))))), in data set [1], the Tm worked out at 57.4 °C. For the same sequence, the folding enthalpy in data set [2] is -54.5 kcal/mol.

As to GATCGGTCGTCCGATC ((((((....)))))), the Tm in data set [1] came to 60.2 °C. For the same sequence, the folding enthalpy in data set [2] is -40.9 kcal/mol.

Regarding GATCGGTGCCCGATC ((((((...)))))), the Tm in data set [1] turned out to be 58 °C. The folding enthalpy in data set [2] is -40.8 kcal/mol.

On to GATCGGTGCTCCGATC ((((((....)))))), for which the Tm in data set [1] came out at 57.9 °C. For the same sequence, the folding enthalpy in data set [2] is -40.8 kcal/mol.

For GATCGGTGGCCGATC ((((((...)))))), the Tm in data set [1] is 55.9 °C. Besides, the folding enthalpy in data set [2] is -33.8 kcal/mol.

On to GATCGGTTACCGATC ((((((...)))))), for which the Tm in data set [1] is 59.3 °C. Besides, in data set [2], the folding enthalpy was -36.1 kcal/mol.

Turning to GATCGGTTGGCCGATC ((((((....)))))), the Tm in data set [1] worked out at 60.9 °C. Besides, in data set [2], the folding enthalpy is -42 kcal/mol.

For the sequence GATCGGTTTCCCGATC ((((((....)))))), the Tm in data set [1] stood at 57.1 °C. In addition, the folding enthalpy in data set [2] was -40.4 kcal/mol.

Take GATCGTAAATACGATC ((((((....)))))): the Tm in data set [1] is 53 °C. Further, in data set [2], the folding enthalpy is -38.9 kcal/mol.

With GATCGTAAGCACGATC ((((((....)))))), in data set [1], the Tm was determined as 53.9 °C. Moreover, the folding enthalpy in data set [2] was -36.4 kcal/mol.

With GATCGTAATAACGATC ((((((....)))))), in data set [1], the Tm is 53.9 °C. Moreover, the folding enthalpy in data set [2] is -37 kcal/mol.

With GATCGTACCTACGATC ((((((....)))))), the Tm in data set [1] was 55.6 °C. Also, in data set [2], the folding enthalpy was -50.5 kcal/mol.

As to GATCGTAGAGACGATC ((((((....)))))), the Tm in data set [1] was determined as 51.9 °C. Further, the folding enthalpy in data set [2] was -25.4 kcal/mol.

GATCGTAGCAACGATC ((((((....)))))): the Tm in data set [1] was 54.7 °C. For the same sequence, in data set [2], the folding enthalpy is -38.6 kcal/mol.
